In ChEMBL document CHEMBL4689842, “EUbOPEN Chemogenomics Library wave 1” (2021):

Test system: U2OS
Experiment: Multiplex assay against U2OS
Format: toxicity, cell-based
Details: human
Method in brief: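 Values for tubulin, mitochondrial-mass and membrane-permeability phenotypes are per cents of cells with healthy nuclei. These cells were identified by CellPathfinder machine-learning gating of live cells that had been stained at seeding with Hoechst33342, BioTracker Green Microtubule Cytoskeleton Dye, MitoTracker Red and Annexin V Alexa Fluor 680 and imaged on a CQ1 microscope at 37°C and 5% CO2 after compound addition. The gating first set Hoechst high-intensity objects apart from normal cells, then split normal cells into healthy, pyknosed or fragmented nuclei, and pyknosed cells into mitotic or apoptotic.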

[1] = 12 h, 1 µM, compound concentration 1 uM, replicate 1
[2] = 12 h, 1 µM, compound concentration 1 uM, replicate 2
[3] = 12 h, 10 µM, compound concentration 10 uM, replicate 1
[4] = 12 h, 10 µM, compound concentration 10 uM, replicate 2
[5] = 24 h, 1 µM, compound concentration 1 uM, replicate 1
[6] = 24 h, 1 µM, compound concentration 1 uM, replicate 2
[7] = 24 h, 10 µM, compound concentration 10 uM, replicate 1
[8] = 24 h, 10 µM, compound concentration 10 uM, replicate 2
[9] = 48 h, 1 µM, compound concentration 1 uM, replicate 1
[10] = 48 h, 1 µM, compound concentration 1 uM, replicate 2
[11] = 48 h, 10 µM, compound concentration 10 uM, replicate 1
[12] = 48 h, 10 µM, compound concentration 10 uM, replicate 2

CCCS(=O)(=O)c1nc(NC2CC2)cc(-c2ccc3c(ccn3C3CC(C)(C)NC(C)(C)C3)c2)n1
Population Apoptotic (%) [1]: 39%
Population Fragmented Nuclei (%) [1]: 16%
Population Healthy Nuclei (%) [1]: 62%
Population Hoechst High Intensity Objects (%) [1]: 6%
Population Membrane Permeable-Phenotype (%) [1]: 8%
Population Mitochondria Different-Phenotype (%) [1]: 30%
Population Mitotic Cells (%) [1]: 60%
Population Normal (%) [1]: 93%
Population Pyknosed Nuclei (%) [1]: 21%
Population Tubulin-Different-Phenotype (%) [1]: 24%
Total Cell Count [1]: 588
Population Apoptotic (%) [2]: 38%
Population Fragmented Nuclei (%) [2]: 14%
Population Healthy Nuclei (%) [2]: 71%
Population Hoechst High Intensity Objects (%) [2]: 5%
Population Membrane Permeable-Phenotype (%) [2]: 5%
Population Mitochondria Different-Phenotype (%) [2]: 41%
Population Mitotic Cells (%) [2]: 61%
Population Normal (%) [2]: 94%
Population Pyknosed Nuclei (%) [2]: 13%
Population Tubulin-Different-Phenotype (%) [2]: 29%
Total Cell Count [2]: 1044
Population Apoptotic (%) [3]: 86%
Population Fragmented Nuclei (%) [3]: 83%
Population Healthy Nuclei (%) [3]: 0%
Population Hoechst High Intensity Objects (%) [3]: 6%
Population Membrane Permeable-Phenotype (%) [3]: 0%
Population Mitochondria Different-Phenotype (%) [3]: 0%
Population Mitotic Cells (%) [3]: 13%
Population Normal (%) [3]: 93%
Population Pyknosed Nuclei (%) [3]: 16%
Population Tubulin-Different-Phenotype (%) [3]: 0%
Total Cell Count [3]: 142
Population Apoptotic (%) [4]: 92%
Population Fragmented Nuclei (%) [4]: 75%
Population Healthy Nuclei (%) [4]: 4%
Population Hoechst High Intensity Objects (%) [4]: 7%
Population Membrane Permeable-Phenotype (%) [4]: 100%
Population Mitochondria Different-Phenotype (%) [4]: 38%
Population Mitotic Cells (%) [4]: 7%
Population Normal (%) [4]: 92%
Population Pyknosed Nuclei (%) [4]: 19%
Population Tubulin-Different-Phenotype (%) [4]: 84%
Total Cell Count [4]: 101
Population Apoptotic (%) [5]: 50%
Population Fragmented Nuclei (%) [5]: 16%
Population Healthy Nuclei (%) [5]: 67%
Population Hoechst High Intensity Objects (%) [5]: 10%
Population Membrane Permeable-Phenotype (%) [5]: 5%
Population Mitotic Cells (%) [5]: 50%
Population Normal (%) [5]: 89%
Population Pyknosed Nuclei (%) [5]: 16%
Population Tubulin-Different-Phenotype (%) [5]: 9%
Total Cell Count [5]: 749
Population Apoptotic (%) [6]: 22%
Population Fragmented Nuclei (%) [6]: 15%
Population Healthy Nuclei (%) [6]: 66%
Population Hoechst High Intensity Objects (%) [6]: 5%
Population Membrane Permeable-Phenotype (%) [6]: 10%
Population Mitochondria Different-Phenotype (%) [6]: 21%
Population Mitotic Cells (%) [6]: 77%
Population Normal (%) [6]: 94%
Population Pyknosed Nuclei (%) [6]: 18%
Population Tubulin-Different-Phenotype (%) [6]: 29%
Total Cell Count [6]: 1113
Population Apoptotic (%) [7]: 86%
Population Fragmented Nuclei (%) [7]: 80%
Population Healthy Nuclei (%) [7]: 0%
Population Hoechst High Intensity Objects (%) [7]: 6%
Population Membrane Permeable-Phenotype (%) [7]: 100%
Population Mitochondria Different-Phenotype (%) [7]: 25%
Population Mitotic Cells (%) [7]: 13%
Population Normal (%) [7]: 93%
Population Pyknosed Nuclei (%) [7]: 18%
Population Tubulin-Different-Phenotype (%) [7]: 100%
Total Cell Count [7]: 151
Population Apoptotic (%) [8]: 90%
Population Fragmented Nuclei (%) [8]: 73%
Population Healthy Nuclei (%) [8]: 10%
Population Hoechst High Intensity Objects (%) [8]: 7%
Population Membrane Permeable-Phenotype (%) [8]: 96%
Population Mitochondria Different-Phenotype (%) [8]: 75%
Population Mitotic Cells (%) [8]: 10%
Population Normal (%) [8]: 92%
Population Pyknosed Nuclei (%) [8]: 15%
Population Tubulin-Different-Phenotype (%) [8]: 96%
Total Cell Count [8]: 104
Population Apoptotic (%) [9]: 37%
Population Fragmented Nuclei (%) [9]: 16%
Population Healthy Nuclei (%) [9]: 69%
Population Hoechst High Intensity Objects (%) [9]: 6%
Population Membrane Permeable-Phenotype (%) [9]: 5%
Population Mitochondria Different-Phenotype (%) [9]: 15%
Population Mitotic Cells (%) [9]: 62%
Population Normal (%) [9]: 93%
Population Pyknosed Nuclei (%) [9]: 14%
Population Tubulin-Different-Phenotype (%) [9]: 14%
Total Cell Count [9]: 831
Population Apoptotic (%) [10]: 58%
Population Fragmented Nuclei (%) [10]: 11%
Population Healthy Nuclei (%) [10]: 68%
Population Hoechst High Intensity Objects (%) [10]: 8%
Population Membrane Permeable-Phenotype (%) [10]: 24%
Population Mitochondria Different-Phenotype (%) [10]: 17%
Population Mitotic Cells (%) [10]: 41%
Population Normal (%) [10]: 91%
Population Pyknosed Nuclei (%) [10]: 20%
Population Tubulin-Different-Phenotype (%) [10]: 23%
Total Cell Count [10]: 1197
Population Apoptotic (%) [11]: 90%
Population Fragmented Nuclei (%) [11]: 81%
Population Healthy Nuclei (%) [11]: 1%
Population Hoechst High Intensity Objects (%) [11]: 7%
Population Membrane Permeable-Phenotype (%) [11]: 100%
Population Mitochondria Different-Phenotype (%) [11]: 37%
Population Mitotic Cells (%) [11]: 9%
Population Normal (%) [11]: 92%
Population Pyknosed Nuclei (%) [11]: 16%
Population Tubulin-Different-Phenotype (%) [11]: 75%
Total Cell Count [11]: 198
Population Apoptotic (%) [12]: 80%
Population Fragmented Nuclei (%) [12]: 73%
Population Healthy Nuclei (%) [12]: 15%
Population Hoechst High Intensity Objects (%) [12]: 8%
Population Membrane Permeable-Phenotype (%) [12]: 97%
Population Mitochondria Different-Phenotype (%) [12]: 81%
Population Mitotic Cells (%) [12]: 19%
Population Normal (%) [12]: 91%
Population Pyknosed Nuclei (%) [12]: 10%
Population Tubulin-Different-Phenotype (%) [12]: 94%
Total Cell Count [12]: 131
